The values below come from ChEMBL document CHEMBL1151762, “5-(1-Acetoxyvinyl)-cycloSaligenyl-2',3'-dideoxy-2',3'- didehydrothymidine monophosphates, a second type of new, enzymatically activated cycloSaligenyl pronucleotides” (J Med Chem, 2008).

Data set [1] relates to Human immunodeficiency virus 2. As to the kind of experiment: Antiviral activity against HIV2 replication in human thymidine kinase deficient CEM cells assessed as virus-induced cytopathic effect. The format is functional, organism-based. The conditions noted are these: Human immunodeficiency virus 2, CCRF-CEM. In short, it runs like this:
(§1)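 CEM T-lymphocyte cultures (wild-type CEM/0 or thymidine kinase-deficient CEM/TK-) infected with HIV-1 or HIV-2; read-out is virus-induced cytopathic effect (giant cell formation). EC50 = 50% effective concentration, given as the mean of two to three independent experiments.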

A short description of data set [2]: Cytotoxicity against human wild type CEM/0 cells. The format is cell-based. The settings on record: CCRF-CEM. In short, it runs like this: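 Wild-type CEM cells; cytostatic activity reported as the 50% cytostatic concentration.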
The nature of data set [3]: Chemical stability assessed as half life of hydrolysis in 25 mM phosphate buffer at pH 7.3. The class given is physicochemical. The method, boiled down: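 Triesters incubated at pH 7.3 in aqueous 25 mM phosphate buffer and followed by HPLC. Half-life is taken from disappearance of the triester.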
The nature of data set [4]: Chemical stability assessed as half life of hydrolysis in RPMI-1640 culture medium at pH 7.6 in presence 10% heat-inactivated fetal calf serum. The format is physicochemical. The method, boiled down: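 RPMI-1640 with 10% heat-inactivated fetal calf serum, pH 7.6 (the antiviral test medium), used in place of cell extract and run by the same HPLC procedure. Half-life is taken from disappearance of the triester.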

Data set [5] deals with Human immunodeficiency virus 1. Put plainly: Antiviral activity against HIV1 replication in human wild type CEM/0 cells assessed as virus-induced cytopathic effect. The format is functional, organism-based. The settings on record: Human immunodeficiency virus 1, CCRF-CEM. The method, boiled down: as §1
In general terms: Cytopathic effects are the visible damage that an infection or toxin causes in cultured cells.

For data set [6], the system named is Human immunodeficiency virus 2. Put plainly: Antiviral activity against HIV2 replication in human wild type CEM/0 cells assessed as virus-induced cytopathic effect. The class given is functional, organism-based. The conditions noted are these: Human immunodeficiency virus 2, CCRF-CEM. In short, it runs like this:
as §1

The nature of data set [7]: Chemical stability assessed as half life of hydrolysis in CEM cell extracts at pH 6.9. The class given is physicochemical, CCRF-CEM. The conditions noted are these: human. In short, it runs like this:
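T-lymphocyte CEM cell extracts at pH 6.9, analysed by HPLC. Half-life is taken from disappearance of the triester.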

Some results are limits rather than exact numbers.

Consider `Cc1cn([C@H]2C=C[C@@H](COP3(=O)OCc4cc(C=O)cc(C(C)(C)C)c4O3)O2)c(=O)[nH]c1=O` (some centres not stated), for which the EC50 in data set [1] worked out at 15000 nM. Besides, the CC50 in data set [2] was found to be 33 µM.

Consider `CC(=O)OC(OC(C)=O)c1cc2c(c(C(C)(C)C)c1)OP(=O)(OC[C@@H]1C=C[C@H](n3cc(C)c(=O)[nH]c3=O)O1)OC2` (some centres not stated), for which the EC50 in data set [1] turned out to be 780 nM. The cytotoxic concentration (CC50) in data set [2] was 19 µM.

Consider `CC(=O)c1ccc2c(c1)COP(=O)(OC[C@@H]1C=C[C@H](n3cc(C)c(=O)[nH]c3=O)O1)O2` (some centres not stated), for which the half-life in data set [3] is 18 min; in data set [4] it was 36 min. The concentration giving a half-maximal response (EC50) in data set [5] is 1300 nM; in data set [6] it was 3000 nM; in data set [1] it was above 50000 nM. Moreover, in data set [2], the 50% cytotoxic concentration (CC50) amounted to 148 µM.

For the molecule `CC(=O)c1cc(C)c2c(c1)COP(=O)(OC[C@@H]1C=C[C@H](n3cc(C)c(=O)[nH]c3=O)O1)O2` (some centres not stated), the half-life in data set [3] is 45 min; in data set [4] it was 60 min. Besides, the EC50 in data set [5] stood at 540 nM; in data set [6], 2200 nM; in data set [1] it was 36000 nM. This molecule also had a CC50 in data set [2] of 96 µM.

Take `Cc1cn([C@H]2C=C[C@@H](CO[P@@]3(=O)OCc4cc(C(OC(=O)C(C)C)OC(=O)C(C)C)cc(C(C)(C)C)c4O3)O2)c(=O)[nH]c1=O`: the EC50 in data set [1] was 3600 nM. Moreover, in data set [2], half-maximal cytotoxicity (CC50) was put at 40 µM.

Regarding `CC(=O)OC(OC(C)=O)c1cc2c(c(C(C)(C)C)c1)O[P@](=O)(OC[C@@H]1C=C[C@H](n3cc(C)c(=O)[nH]c3=O)O1)OC2`, the EC50 in data set [1] is 290 nM. In data set [2], this molecule came in with a cytotoxic concentration (CC50) of 17 µM.

Consider `CC(=O)OC(OC(C)=O)c1cc2c(c(C(C)(C)C)c1)O[P@@](=O)(OC[C@@H]1C=C[C@H](n3cc(C)c(=O)[nH]c3=O)O1)OC2`, for which the half-maximal effective concentration (EC50) in data set [1] came out at 3900 nM. In data set [2], this molecule registered a CC50 of 51 µM.

With `C=C(OC(C)=O)c1cc2c(c(C(C)(C)C)c1)O[P@](=O)(OC[C@@H]1C=C[C@H](n3cc(C)c(=O)[nH]c3=O)O1)OC2`, the half-life in data set [3] was 810 min; in data set [7], 2.4 min; in data set [4], 456 min. The half-maximal effective concentration (EC50) in data set [5] came to 210 nM; in data set [6], 800 nM; in data set [1] it was 270 nM. Further, in data set [2], the 50% cytotoxic concentration (CC50) came to 20 µM.

As for `C=C(OC(C)=O)c1cc2c(c(C(C)(C)C)c1)O[P@@](=O)(OC[C@@H]1C=C[C@H](n3cc(C)c(=O)[nH]c3=O)O1)OC2`, the half-life in data set [3] was 678 min; in data set [7], 2.4 min; in data set [4], 222 min. Further, the 50% effective concentration (EC50) in data set [5] was determined as 470 nM; in data set [6], 1100 nM; in data set [1] it was 1700 nM. Also, the half-maximal cytotoxic concentration (CC50) in data set [2] was 67 µM.

`Cc1cn([C@H]2C=C[C@@H](CO[P@@]3(=O)OCc4cc(C=O)cc(C(C)(C)C)c4O3)O2)c(=O)[nH]c1=O`: in data set [1], the EC50 is 10000 nM. In addition, the CC50 in data set [2] worked out at 41 µM.

Consider `CC(=O)c1cc2c(c(C(C)(C)C)c1)O[P@@](=O)(OC[C@@H]1C=C[C@H](n3cc(C)c(=O)[nH]c3=O)O1)OC2`, for which the half-life is 138 min in data set [3] and 120 min in data set [4]. The EC50 in data set [5] is 750 nM; in data set [6] it was 1200 nM; in data set [1] it was 2800 nM. The molecule also came in with a 50% cytotoxic concentration (CC50) in data set [2] of 64 µM.

`C=C(OC(C)=O)c1ccc2c(c1)COP(=O)(OC[C@@H]1C=C[C@H](n3cc(C)c(=O)[nH]c3=O)O1)O2` (some centres not stated): the half-life in data set [3] was 84 min; in data set [7], 7.8 min; in data set [4], 60 min. The EC50 in data set [5] was 650 nM; in data set [6], 800 nM; in data set [1], above 50000 nM. In data set [2], this molecule showed a CC50 of 111 µM.

Regarding `Cc1cn([C@H]2C=C[C@@H](CO[P@]3(=O)OCc4cc(C=O)cc(C(C)(C)C)c4O3)O2)c(=O)[nH]c1=O`, the EC50 in data set [1] came to 2600 nM. The CC50 in data set [2] is 27 µM.

As to `Cc1cn([C@H]2C=C[C@@H](CO[P@]3(=O)OCc4cc(C(OC(=O)C(C)C)OC(=O)C(C)C)cc(C(C)(C)C)c4O3)O2)c(=O)[nH]c1=O`, in data set [1], the concentration for a half-maximal effect (EC50) amounted to 1400 nM. Besides, the 50% cytotoxic concentration (CC50) in data set [2] was 14 µM.

`Cc1cn([C@H]2C=C[C@@H](COP3(=O)OCc4cc(C(OC(=O)C(C)C)OC(=O)C(C)C)cc(C(C)(C)C)c4O3)O2)c(=O)[nH]c1=O` (some centres not stated): in data set [1], the EC50 worked out at 2400 nM. Moreover, the half-maximal cytotoxic concentration (CC50) in data set [2] was determined as 20 µM.

Regarding `CC(=O)c1cc2c(c(C(C)(C)C)c1)OP(=O)(OC[C@@H]1C=C[C@H](n3cc(C)c(=O)[nH]c3=O)O1)OC2` (some centres not stated), the half-life is 138 min in data set [3] and 150 min in data set [4]. Besides, the EC50 in data set [5] amounted to 450 nM; in data set [6], 870 nM; in data set [1], 1700 nM. Also, it took 49 µM to reach half-maximal cytotoxicity in data set [2] (CC50).

Take `C=C(OC(C)=O)c1cc2c(c(C(C)(C)C)c1)OP(=O)(OC[C@@H]1C=C[C@H](n3cc(C)c(=O)[nH]c3=O)O1)OC2` (some centres not stated): the half-life in data set [3] is 738 min; in data set [7] it was 2.4 min; in data set [4], 312 min. Besides, the 50% effective concentration (EC50) in data set [5] worked out at 470 nM; in data set [6] it was 880 nM; in data set [1] it was 1700 nM. Besides, the midpoint of cytotoxicity in data set [2], the CC50, lay at 49 µM.

For `CC(=O)c1cc2c(c(C(C)(C)C)c1)O[P@](=O)(OC[C@@H]1C=C[C@H](n3cc(C)c(=O)[nH]c3=O)O1)OC2`, the results for the half-life in data set [3] and in data set [4] were 138 min and 192 min, respectively. Further, the results for the EC50 in data set [5], in data set [6] and in data set [1] were 180 nM, 510 nM and 550 nM, respectively. Moreover, in data set [2], the midpoint of cytotoxicity, the CC50, lay at 56 µM.

In the case of `C=C(OC(C)=O)c1cc(C)c2c(c1)COP(=O)(OC[C@@H]1C=C[C@H](n3cc(C)c(=O)[nH]c3=O)O1)O2` (some centres not stated), the half-life was 366 min in data set [3], 4.2 min in data set [7] and 108 min in data set [4]. Further, the values for the 50% effective concentration (EC50) in data set [5], in data set [6] and in data set [1] were 180 nM, 400 nM and 730 nM, respectively. Further, the half-maximal cytotoxic concentration (CC50) in data set [2] was determined as 18 µM.

In the case of `Cc1cn([C@H]2C=C[C@@H](CO)O2)c(=O)[nH]c1=O` [STAVUDINE], the values for the half-maximal effective concentration (EC50) in data set [5], in data set [6] and in data set [1] were 850 nM, 1100 nM and 69000 nM, respectively. This molecule had a CC50 in data set [2] of 220 µM.

Usually EC50 stands for the concentration giving half of the maximal effect. For orientation: CC50 means the concentration that lowers cell viability or growth by half. The half-life is the time needed for the level to fall by half in the phase considered.
